Data as given in publication PMC3281520 (Nature chemical biology, 2012).

Legend:
[1] = target: T1, ProRS (amino acids 998–1513 of human EPRS) (Homo sapiens, UniProt P07814); assay: [3H]-HFol binding to immobilized ProRS
T1 sequence (P07814 998-1512 limits assumed): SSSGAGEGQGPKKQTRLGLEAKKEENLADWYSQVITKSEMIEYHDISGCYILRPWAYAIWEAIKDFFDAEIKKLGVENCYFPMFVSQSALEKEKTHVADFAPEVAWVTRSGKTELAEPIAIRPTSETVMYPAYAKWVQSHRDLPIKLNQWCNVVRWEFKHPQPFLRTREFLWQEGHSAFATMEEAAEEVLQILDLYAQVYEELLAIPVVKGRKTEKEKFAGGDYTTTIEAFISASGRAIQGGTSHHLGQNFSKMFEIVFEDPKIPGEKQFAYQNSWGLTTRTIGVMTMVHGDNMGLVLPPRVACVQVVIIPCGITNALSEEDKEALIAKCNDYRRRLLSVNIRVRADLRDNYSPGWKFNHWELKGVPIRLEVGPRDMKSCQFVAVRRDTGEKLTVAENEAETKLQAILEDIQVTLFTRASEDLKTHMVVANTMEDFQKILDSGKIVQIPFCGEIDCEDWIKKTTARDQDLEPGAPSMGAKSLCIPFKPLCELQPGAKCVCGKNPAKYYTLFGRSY
In short: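 His6-tagged human EPRS prolyl-tRNA synthetase domain, expressed in E. coli, immobilized on Ni-NTA beads. Beads washed twice in ice-cold buffer; bound counts by scintillation, with beads given tag-free E. coli extract as background.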

[2] = system: primary murine CD4+ CD25− T cells; assay: Th17 cell differentiation; format: cell-based, mouse
In short: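 CD4+ CD25− T cells from spleens and peripheral lymph nodes of wild-type C57B/6 mice, TCR-activated under Th17-polarizing conditions with test compound and amino acid supplements: 10x EAA or NEAA mixes, or single amino acids at 1 mM. Day 4 restimulation with PMA 10 nM, ionomycin and brefeldin A for 4–5 h. Intracellular cytokine staining, flow cytometry; % IL-17+ IFNγ− cells, triplicate wells, SD.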

[3] = system: translation in rabbit reticulocyte lysate (RRL); assay: Cell free in vitro translation in rabbit reticulocyte lysate; format: biochemical; conditions: for effect on translation of luciferase RNA in RRL: cell free, luminescence assay (Fig. 2a, 2b); for translation of Nopropep (proline-free polypeptide) in RRL / translation of Propep (polypeptide with proline dipeptide) in RRL: inhibitor 1 μM, anti-myc Western blot (Fig. 2c)
In short: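 Rabbit reticulocyte lysate per kit instructions, standard amino acid mix diluted 5-fold; sometimes preincubated at 30 degrees with another RNA to deplete endogenous charged tRNAs. Luciferase mRNA translation read by luciferase luminescence. Rescue with amino acid mixtures or single amino acids at 1 mM each; triplicates, SD. Myc-tagged peptides ± proline dipeptide: inhibitors 1 μM, proline 1 mM, anti-myc Western blot.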

AAR pathway in MEFs = assay: AAR pathway activation in MEFs; format: cell-based, mouse; conditions: 2 hours (Fig. 5a); for stimulation of GCN2 phosphorylation in the presence of proline: 2 mM proline
In short: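 MEFs grown in 10% FCS/DMEM, then exposed to test compound with or without 2 mM proline for 2 h. Lysis was in RIPA with 5 mM EDTA, phosphatase and protease inhibitors. Western blot for total GCN2 and Thr898-phospho-GCN2; three separate experiments. For CHOP: 50 nM test compound ± 2 mM proline, lysis 6 h later, CHOP Western blot with cytoplasmic actin as loading control.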

mTORC1 signaling = mTORC1 signaling in T cells and fibroblasts; format: cell-based, mouse; conditions: 100 nM HF in MEFs (Supplementary Fig. 10)
[4] = system: prolyl-tRNA charging in the RRL system; assay: tRNA charging in RRL; format: biochemical, rabbit; conditions: doses comparable to those that inhibit translation (Fig. 2d)
In short: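 Rabbit reticulocyte lysate incubated with 1 μCi 14C-proline or 35S-methionine, added bovine tRNA and 2 μM puromycin to block use of charged tRNA in translation, with or without test compound. Total tRNA then extracted with a small-RNA isolation kit. Radioactivity in tRNA measured by liquid scintillation counting; triplicates, SD.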

[5] = Intracellular HF levels by anti-HF ELISA; format: in vitro ADME, mouse; conditions: MEFs, 2 mM proline, 2 hours (Supplementary Fig. 11)
[6] = system: mouse embryo fibroblasts (MEFs); assay: ECM gene expression and protein production in fibroblasts; format: cell-based
In short: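 MEFs in 10% FCS/DMEM were treated with 50 nM test compound and/or 2 mM proline. Exposure was 4 h for CHOP and S100A4 and 24 h for Col1A1 and Col1A2. mRNA by quantitative RT-PCR, normalised to TBP, relative to untreated. Triplicate determinations from triplicate plates; two-tailed Student's t test for compound alone versus compound plus proline.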

[7] = target: prolyl tRNA synthetase domain of human EPRS (ProRS) (Homo sapiens, UniProt P07814); assay: Assay of ProRS activity; format: biochemical

C[C@H](N)C(=O)NS(=O)(=O)OC[C@H]1O[C@@H](n2cnc3c(N)ncnc32)[C@H](O)[C@@H]1O [AlaSAd, alanyl sulfamoyl adenosine]
inhibition of binding of [3H]-HFol to ProRS at 50 nM ([1]; 50 nM (Fig. 4a)): partially inhibited

C[C@@H]1C[C@H](C)C[C@H](C)[C@@H](O)CC(=O)O[C@H]([C@@H]2CCC[C@H]2C(=O)O)C/C=C/C=C(/C#N)[C@H](O)[C@@H](C)C1 [Borrelidin, borrelidin]
Th17 cell differentiation ([2]; Th17 polarizing conditions, borrelidin 6 nM (Supplementary Fig. 13)): inhibited
effects on Th17 differentiation on addition of excess cognate amino acid ([2]; threonine 1 mM (Fig. 6b)): reversed

O=C(C[C@H]1NCCC[C@@H]1O)Cn1cnc2ccccc2c1=O [FF, febrifugine]
effect on translation of luciferase RNA in RRL [3]: inhibited
translation of Nopropep (proline-free polypeptide) in RRL [3]: no effect
translation of Propep (polypeptide with proline dipeptide) in RRL [3]: prevent translation
stimulation of GCN2 phosphorylation in the presence of proline (AAR pathway in MEFs): abrogated
GCN2 phosphorylation in fibroblasts (AAR pathway in MEFs): stimulation

O=C(CC1NCCCC1O)Cn1cnc2cc(Br)c(Cl)cc2c1=O (stereo not shown) [HF, halofuginone]
inhibition of mTORC1 signaling (mTORC1 signaling): without concomitant inhibition
incorporation of 14C-Pro into tRNA [4]: inhibited
intracellular accumulation of HF on proline addition [5]: not affected
effect on translation of luciferase RNA in RRL [3]: inhibited
translation of Nopropep (proline-free polypeptide) in RRL [3]: no effect
translation of Propep (polypeptide with proline dipeptide) in RRL [3]: prevent translation
translation inhibited by HF, after supplementation of RRL with excess amino acids ([3]; proline 1 mM, only proline is effective (Fig. 2a)): restores
inhibition of ECM proteins in the presence of proline ([6]; 2 mM proline in the media (Supplementary Fig. 15)): reversed
production of secreted Type I procollagen and of fibronectin ([6]; 24 hours treatment (Fig. 6d)): dramatically inhibited
expression of mRNA encoding CHOP ([6]; MEFs, HF 50 nM, 4 hours (Fig. 6c)): stimulated
mRNA levels of Col1A1, Col1A2, and S100A4 ([6]; MEFs, HF 50 nM, 4 hours (S100A4) or 24 hours (Col1A1, Col1A2), restored by proline (Fig. 6c)): inhibits
35S-methionine incorporation into total protein ([6]; doses that inhibit ECM protein production (Fig. 6d)): did not significantly change
competition of [3H]-HFol binding to ProRS ([1]; Fig. 3a): competed
Ki [7]: 18.3 nM
Th17 differentiation in HF-treated T cells with individual amino acid supplement ([2]; 10 nM HF, proline 1 mM, only proline effective (Fig. 6a)): rescued
stimulation of GCN2 phosphorylation in the presence of proline (AAR pathway in MEFs): abrogated
GCN2 phosphorylation in fibroblasts (AAR pathway in MEFs): stimulation
